In brackets after ≈: the same amount, converted by molar mass.
Columns and labels:
Mus musculus [1] = assay: Toxicity in mouse at 100 mg/kg, iv administered for 4 days assessed as transient seizure like reaction measured after 10 mins of compound administration; type: organism-based; set-up: dose 100 mg/kg, route intravenous; conditions: in vivo
Mus musculus [2] = assay: Toxicity in mouse at 100 mg/kg, iv administered for 4 days assessed as transient seizure like reaction measured after 1 day of compound administration; type: organism-based; set-up: dose 100 mg/kg, route intravenous; conditions: in vivo, 24 h
Mus musculus [3] = assay: Toxicity in iv dosed mouse assessed as incidence of mortality measured 14 days post dose; type: organism-based; conditions: in vivo, 336 h
Outline: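 Male mice (n = 4), 15–30 g, given water only for 12 h beforehand. Dosed intravenously by tail vein in 50% PEG in saline at 10, 50 or 100 mg/kg/day for 4 days (total dose volume 20 mL/kg). Weight gain, mobility and mortality were observed up to 14 days.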

Staphylococcus aureus [4] = assay: Antibacterial activity against methicillin-susceptible Staphylococcus aureus 209P after 24 hrs by microdilution method; type: functional
Outline: (§1)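 Broth microdilution in Mueller-Hinton broth with 0.85% NaCl, inoculum about 10^5 CFU per 100 μL. Compounds were diluted in water from 25.6 mg/mL stocks to final 2-fold series of 0.062–128 μg/mL. Plates were incubated 24 h at 35 °C. MIC was the lowest concentration at which all triplicate wells were clear, from three independent determinations.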

Enterococcus [5] = assay: Antibacterial activity against vancomycin resistant Enterococcus FN-1 after 24 hrs by microdilution method; type: functional; conditions: FN-1, 24 h; outline: as §1
Enterococcus [6] = assay: Antibacterial activity against vancomycin resistant Enterococcus NCTC 12201 after 24 hrs by microdilution method; type: functional; conditions: NCTC 12201, 24 h; outline: as §1
Staphylococcus aureus [7] = assay: Antibacterial activity against vancomycin-intermediate Staphylococcus aureus Mu50 after 24 hrs by microdilution method; type: functional; conditions: Mu50, 24 h; outline: as §1
Staphylococcus aureus [8] = assay: Antibacterial activity against methicillin-resistant Staphylococcus aureus OM481 after 24 hrs by microdilution method; type: functional; conditions: OM481, 24 h; outline: as §1
Staphylococcus aureus [9] = assay: Antibacterial activity against methicillin-resistant Staphylococcus aureus OM584 after 24 hrs by microdilution method; type: functional; conditions: OM584, 24 h; outline: as §1
Staphylococcus aureus [10] = assay: Antibacterial activity against methicillin-resistant Staphylococcus aureus N315 after 24 hrs by microdilution method; type: functional; conditions: N315, 24 h; outline: as §1
Staphylococcus aureus [11] = assay: Antibacterial activity against methicillin-resistant Staphylococcus aureus COL after 24 hrs by microdilution method; type: functional; outline: as §1
Streptococcus pneumoniae = assay: Antibacterial activity against Streptococcus pneumoniae R6 after 24 hrs by microdilution method; type: functional; conditions: R6, 24 h
Outline: (§2)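 Broth microdilution in Mueller-Hinton broth with 0.85% NaCl, inoculum about 10^5 CFU per 100 μL. Compounds diluted from 25.6 mg/mL stocks in water to 2-fold series, final 0.062–128 μg/mL. […] Three independent determinations.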

Pseudomonas aeruginosa = assay: Antibacterial activity against Pseudomonas aeruginosa PAO1 after 24 hrs by microdilution method; type: functional; conditions: PAO1, 24 h; outline: as §2
Escherichia coli = assay: Antibacterial activity against Escherichia coli K-12 after 24 hrs by microdilution method; type: functional; conditions: K-12, 24 h; outline: as §2
[12] = Inhibition of Escherichia coli DNA gyrase assessed as inhibition of pBR322 supercoiling by densitometry
Outline: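 One unit of E. coli gyrase with 0.5 μg relaxed pBR322 DNA, 37 °C, 30 min. Stopped with sucrose/EDTA dye, run on 1.0% agarose in TAE. IC50 from densitometry via log-interpolation equation.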

[13] = Inhibition of Staphylococcus aureus DNA Topoisomerase 4-mediated decatenation of kDNA after 30 mins by densitometry
Outline: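 Purchased S. aureus topoIV, one unit with 200 ng kDNA, 37 °C, 30 min. Products resolved on 1.0% agarose in TAE. IC50 of decatenation from densitometry by interpolation equation, at least three determinations.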

[14] = Inhibition of Escherichia coli DNA topoisomerase 4 subunit ParC/DNA topoisomerase 4 subunit ParE-mediated decatenation of kDNA by densitometry
Outline: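 Purchased E. coli topoIV kit enzyme, one unit with 200 ng kDNA, 37 °C, 30 min. Buffer: 50 mM HEPES-KOH pH 7.6, 5 mM magnesium acetate, 100 mM potassium glutamate, 10 mM DTT, 1 mM ATP, 40% glycerol. Gel on 1.0% agarose in TAE. IC50 of decatenation from densitometry by interpolation equation, at least three determinations.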

[15] = Ratio IC50 for Escherichia coli DNA topoisomerase 4 ParC/DNA topoisomerase 4 subunit ParE-mediated decatenation of kDNA to IC50 for Staphylococcus aureus DNA topoisomerase 4 subunit B-mediated decatenation of kDNA
Mus musculus [16] = assay: Toxicity in mouse at 10 mg/kg, iv administered for 4 days measured after 14 days; type: organism-based; set-up: dose 10 mg/kg, route intravenous; conditions: in vivo, 336 h
Mus musculus [17] = assay: Toxicity in mouse at 50 mg/kg, iv administered for 4 days measured after 14 days; type: organism-based; set-up: dose 50 mg/kg, route intravenous; conditions: in vivo, 336 h
[18] = Intestinal absorption in Wistar rat at 1 mg/mL, injected into small intestine, measured after 1 hr by UV-spectrophotometric analysis; conditions: in situ, intestinal injection
Enterococcus [19] = assay: Ratio MIC for vancomycin to compound for vancomycin-resistant Enterococcus FN-1; type: functional

Compound	MIC (Staphylococcus aureus [4])	MIC (Enterococcus [5])	MIC (Enterococcus [6])	MIC (Staphylococcus aureus [7])	MIC (Staphylococcus aureus [8])	MIC (Staphylococcus aureus [9])	MIC (Staphylococcus aureus [10])	MIC (Staphylococcus aureus [11])	MIC (Streptococcus pneumoniae)	MIC (Pseudomonas aeruginosa)	MIC (Escherichia coli)	IC50 [12]	IC50 [13]	IC50 [14]	Ratio (Enterococcus [19])	other results
O=C(CCc1ccc(F)cc1)OC[C@H]1O[C@@H](Oc2c(-c3ccc(O)c(O)c3)oc3cc(O)cc(O)c3c2=O)[C@H](OC(=O)CCc2ccc(F)cc2)[C@@H](O)[C@H]1O	0.13 µg/mL (≈ 0.17 µM)	0.25 µg/mL (≈ 0.327 µM)	0.25 µg/mL (≈ 0.327 µM)	0.5 µg/mL (≈ 0.654 µM)	0.13 µg/mL (≈ 0.17 µM)	0.13 µg/mL (≈ 0.17 µM)	0.13 µg/mL (≈ 0.17 µM)	0.5 µg/mL (≈ 0.654 µM)	0.13 µg/mL (≈ 0.17 µM)	> 128 µg/mL	> 128 µg/mL	780 nM	220 nM	9160 nM		Activity (Mus musculus [1]): Toxic; Activity (Mus musculus [2]): Non-toxic; Activity (Mus musculus [3]): Non-toxic; Ratio IC50 [15]: 40; Activity (Mus musculus [16]): Non-toxic; Activity (Mus musculus [17]): Non-toxic; Fa at 1 h [18]: 76.6%
O=C(CCc1ccc(F)cc1)Oc1cc(O)c2c(=O)c(OC(=O)CCc3ccc(F)cc3)c(-c3ccc(O)c(O)c3)oc2c1	64 µg/mL (≈ 106 µM)	64 µg/mL (≈ 106 µM)	32 µg/mL (≈ 53.1 µM)	32 µg/mL (≈ 53.1 µM)	16 µg/mL (≈ 26.6 µM)	16 µg/mL (≈ 26.6 µM)	16 µg/mL (≈ 26.6 µM)	32 µg/mL (≈ 53.1 µM)	32 µg/mL (≈ 53.1 µM)	64 µg/mL (≈ 106 µM)	64 µg/mL (≈ 106 µM)	720 nM	290 nM	6760 nM	2	
Cc1ccc(CCC(=O)Oc2cc(O)c3c(=O)c(OC(=O)CCc4ccc(C)cc4)c(-c4ccc(O)c(O)c4)oc3c2)cc1	64 µg/mL (≈ 108 µM)	64 µg/mL (≈ 108 µM)	64 µg/mL (≈ 108 µM)	16 µg/mL (≈ 26.9 µM)	32 µg/mL (≈ 53.8 µM)	32 µg/mL (≈ 53.8 µM)	32 µg/mL (≈ 53.8 µM)	32 µg/mL (≈ 53.8 µM)	32 µg/mL (≈ 53.8 µM)	64 µg/mL (≈ 108 µM)	64 µg/mL (≈ 108 µM)	1660 nM	440 nM	8590 nM	2	
CC(=O)OC[C@H]1O[C@@H](Oc2cc(O)c3c(=O)c(O[C@@H]4O[C@H](COC(C)=O)[C@H](OC(C)=O)[C@H](OC(C)=O)[C@H]4OC(C)=O)c(-c4ccc(O)c(O)c4)oc3c2)[C@H](OC(C)=O)[C@@H](OC(C)=O)[C@H]1OC(C)=O	128 µg/mL (≈ 133 µM)	64 µg/mL (≈ 66.5 µM)	64 µg/mL (≈ 66.5 µM)	128 µg/mL (≈ 133 µM)	128 µg/mL (≈ 133 µM)	128 µg/mL (≈ 133 µM)	128 µg/mL (≈ 133 µM)	> 128 µg/mL	128 µg/mL (≈ 133 µM)	> 128 µg/mL	> 128 µg/mL				2	
O=C(CCc1ccc(F)cc1)OC[C@H]1O[C@@H](Oc2c(-c3ccc(O)c(O)c3)oc3cc(O)cc(O)c3c2=O)[C@H](O)[C@@H](O)[C@H]1O	16 µg/mL (≈ 26 µM)	16 µg/mL (≈ 26 µM)	16 µg/mL (≈ 26 µM)	32 µg/mL (≈ 52.1 µM)	16 µg/mL (≈ 26 µM)	16 µg/mL (≈ 26 µM)	16 µg/mL (≈ 26 µM)	32 µg/mL (≈ 52.1 µM)	32 µg/mL (≈ 52.1 µM)	> 128 µg/mL	> 128 µg/mL	1400 nM	2990 nM	11500 nM		
O=C(CCc1ccc(O)cc1)OC[C@H]1O[C@@H](Oc2c(-c3ccc(O)c(O)c3)oc3cc(O)cc(O)c3c2=O)[C@H](OC(=O)CCc2ccc(O)cc2)[C@@H](O)[C@H]1O	2 µg/mL (≈ 2.63 µM)	4 µg/mL (≈ 5.26 µM)	4 µg/mL (≈ 5.26 µM)	2 µg/mL (≈ 2.63 µM)	1 µg/mL (≈ 1.31 µM)	1 µg/mL (≈ 1.31 µM)	2 µg/mL (≈ 2.63 µM)	4 µg/mL (≈ 5.26 µM)	4 µg/mL (≈ 5.26 µM)	> 128 µg/mL	> 128 µg/mL	2390 nM	1590 nM	10900 nM		
O=C(Cc1ccc(F)cc1)OC[C@H]1O[C@@H](Oc2c(-c3ccc(O)c(O)c3)oc3cc(O)cc(O)c3c2=O)[C@H](OC(=O)Cc2ccc(F)cc2)[C@@H](O)[C@H]1O	1 µg/mL (≈ 1.36 µM)	0.5 µg/mL (≈ 0.679 µM)	0.5 µg/mL (≈ 0.679 µM)	1 µg/mL (≈ 1.36 µM)	1 µg/mL (≈ 1.36 µM)	1 µg/mL (≈ 1.36 µM)	1 µg/mL (≈ 1.36 µM)	8 µg/mL (≈ 10.9 µM)	1 µg/mL (≈ 1.36 µM)	> 128 µg/mL	> 128 µg/mL	1050 nM	460 nM	10200 nM		
CCOc1ccc(CCC(=O)OC[C@H]2O[C@@H](Oc3c(-c4ccc(O)c(O)c4)oc4cc(O)cc(O)c4c3=O)[C@H](OC(=O)CCc3ccc(OCC)cc3)[C@@H](O)[C@H]2O)cc1	8 µg/mL (≈ 9.79 µM)	16 µg/mL (≈ 19.6 µM)	16 µg/mL (≈ 19.6 µM)	8 µg/mL (≈ 9.79 µM)	4 µg/mL (≈ 4.9 µM)	4 µg/mL (≈ 4.9 µM)	2 µg/mL (≈ 2.45 µM)	8 µg/mL (≈ 9.79 µM)	8 µg/mL (≈ 9.79 µM)	> 128 µg/mL	> 128 µg/mL	5390 nM	2990 nM	> 12000 nM		
O=C(OC[C@H]1O[C@@H](Oc2c(-c3ccc(O)c(O)c3)oc3cc(O)cc(O)c3c2=O)[C@H](OC(=O)c2ccc(F)cc2)[C@@H](O)[C@H]1O)c1ccc(F)cc1	4 µg/mL (≈ 5.65 µM)	4 µg/mL (≈ 5.65 µM)	4 µg/mL (≈ 5.65 µM)	2 µg/mL (≈ 2.82 µM)	2 µg/mL (≈ 2.82 µM)	2 µg/mL (≈ 2.82 µM)	8 µg/mL (≈ 11.3 µM)	8 µg/mL (≈ 11.3 µM)	4 µg/mL (≈ 5.65 µM)	> 128 µg/mL	> 128 µg/mL	380 nM	520 nM	11000 nM		

Source: ChEMBL document CHEMBL1795235, “Quercetin diacylglycoside analogues showing dual inhibition of DNA gyrase and topoisomerase IV as novel antibacterial agents” (J Med Chem, 2011)
